According to ChEMBL document CHEMBL2331327, “Bioactive abietane and ent-kaurane diterpenoids from Isodon tenuifolius” (J Nat Prod, 2013):
Residues, ends and D or L forms follow the SMILES beside them. *: point of attachment. Cbz = O=C(OCc1ccccc1)*

How the values were obtained:
RAW264.7 [1] = assay: Cytotoxicity against mouse RAW264.7 cells assessed as inhibition of cell viability after 18 hrs by MTS assay; format: cell-based; details: raw264.7, 18 h
Summary of the method: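 RAW264.7 cells seeded at 2 × 10^5 cells/well and preincubated 24 h, then exposed to compounds (DMSO solutions) at given concentrations for 18 h. MTS added for 4 h and absorbance read at 490 nm. Viability expressed relative to untreated cells as 100%.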

RAW264.7 [2] = assay: Inhibition of nitric oxide production in LPS-stimulated mouse RAW264.7 cells measured after 18 hrs by Griess reagent based multilabel plate reader analysis; format: functional, cell-based; details: RAW264.7, 18 h
Summary of the method: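 RAW264.7 macrophages in RPMI 1640 with 10% FBS at 2 × 10^5 cells/well, preincubated 24 h at 37 °C, 5% CO2. Then 18 h with 1 μg/mL LPS plus serial dilutions of compound (DMSO stock diluted in medium; top concentration 25 μM). Supernatant mixed 1:1 with Griess reagent, 5 min, absorbance at 570 nm, in triplicate. MG-132 as positive control.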

SW480 = assay: Cytotoxicity against human SW480 cells assessed as inhibition of cell viability after 48 hrs by MTT assay; format: functional, cell-based; details: SW480, 48 h
Summary of the method: (§1)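 Cells grown in RPMI-1640 or DMEM with 10% FBS, 37 °C, 5% CO2. Adherent lines seeded at 1 × 10^5 cells/mL and allowed 12 h to attach; suspension cells seeded just before dosing. Compounds tested at various concentrations in triplicate for 48 h; cisplatin and paclitaxel as positive controls. MTT added for 4 h at 37 °C, then lysis in 20% SDS−50% DMF and OD read at 595 nm. IC50 by Reed and Muench method.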

HL-60 = assay: Cytotoxicity against human HL60 cells assessed as inhibition of cell viability after 48 hrs by MTT assay; format: functional, cell-based; details: HL-60, 48 h; summary of the method: as §1
A549 = assay: Cytotoxicity against human A549 cells assessed as inhibition of cell viability after 48 hrs by MTT assay; format: functional, cell-based; details: A549, 48 h; summary of the method: as §1
MCF7 = assay: Cytotoxicity against human MCF7 cells assessed as inhibition of cell viability after 48 hrs by MTT assay; format: functional, cell-based; details: MCF7, 48 h; summary of the method: as §1
SMMC-7721 = assay: Cytotoxicity against human SMMC7721 cells assessed as inhibition of cell viability after 48 hrs by MTT assay; format: functional, cell-based; details: SMMC-7721, 48 h; summary of the method: as §1

| SMILES | Activity (RAW264.7 [1]) | IC50 (RAW264.7 [2]) | IC50 (SW480) | IC50 (HL-60) | IC50 (A549) | IC50 (MCF7) | IC50 (SMMC-7721) |
| --- | --- | --- | --- | --- | --- | --- | --- |
| C=C1C(=O)[C@]23C[C@H]1C[C@H](OC(C)=O)[C@H]2[C@]1(C)[C@@H](OC(C)=O)C[C@H](O)C(C)(C)[C@H]1C[C@@H]3OC(C)=O [ADENANTHIN C] | Non-toxic | 3.8 µM | 5.1 µM | 1.8 µM | > 10 µM | 4.8 µM | 3.2 µM |
| C=C1[C@@H]2C[C@H](O)[C@H]3[C@@]4(C)[C@H](C[C@H](OC(C)=O)[C@]3(C2)[C@@H]1O)C(C)(C)[C@@H](OC(C)=O)C[C@@H]4O [ADENANTHIN E] | Non-toxic | > 25 µM | > 10 µM | > 10 µM | > 10 µM | > 10 µM | > 10 µM |
| C=C1[C@@H]2C[C@H](OC(C)=O)[C@H]3[C@]4(C)[C@@H](OC(C)=O)C[C@H](O)C(C)(C)[C@H]4C(=O)[C@H](OC(C)=O)[C@]3(C2)[C@@H]1O [ADENANTHIN J] | Non-toxic | > 25 µM | > 10 µM | > 10 µM | > 10 µM | > 10 µM | > 10 µM |
| C=C1C(=O)[C@@]23CC(=O)[C@@H]4C(C)(C)[C@@H](OC(C)=O)C[C@H](O)[C@@]4(C)[C@@H]2[C@@H](O)C[C@@H]1C3 [INFLEXARABDONIN E] | Non-toxic | 5.7 µM | 4.6 µM | 1.7 µM | 6.8 µM | 4.8 µM | 2.2 µM |
| CC(C)c1cc2c3c(c1)[C@H](O)C[C@H]1[C@](C)(CO)CC[C@H](O2)[C@]31C [ISOABIETENIN A] | Non-toxic | > 25 µM | > 10 µM | > 10 µM | > 10 µM | > 10 µM | > 10 µM |
| CC(C)[C@@]1(O)CC(=O)C2=C(C1)[C@H](O)C[C@H]1[C@](C)(CO)CCC[C@]21C [ISOABIETENIN B] | Non-toxic | > 25 µM | > 10 µM | > 10 µM | > 10 µM | > 10 µM | > 10 µM |
| C=C(C=O)[C@H]1C[C@@H](OC(C)=O)[C@H]2[C@@](O)(C1)[C@H](OC(C)=O)C(=O)[C@H]1C(C)(C)[C@H](O)C[C@@H](OC(C)=O)[C@@]12C [ISOABIETENIN C] | Non-toxic | 10.8 µM | > 10 µM | 4.7 µM | > 10 µM | > 10 µM | > 10 µM |
| CC(C)C[C@@H](C=O)NC(=O)[C@H](CC(C)C)NC(=O)[C@H](CC(C)C)NC(=O)OCc1ccccc1 [MG-132] (Cbz-Leu-Leu-Leu-aldehyde) |  | 0.15 µM |  |  |  |  |  |
| CC(=O)O[C@H]1C(=O)[C@@]2(C)[C@H]([C@H](OC(=O)c3ccccc3)[C@]3(O)C[C@H](OC(=O)[C@H](O)[C@@H](NC(=O)c4ccccc4)c4ccccc4)C(C)=C1C3(C)C)[C@]1(OC(C)=O)CO[C@@H]1C[C@@H]2O [PACLITAXEL] |  |  | 0.15 µM | < 0.008 µM | < 0.008 µM | < 0.008 µM | < 0.008 µM |
| C=C1C(=O)[C@@]23CC[C@@H]4C(C)(C)[C@H](O)CC[C@@]4(C)[C@@H]2[C@@H](O)C[C@@H]1C3 [TENUIFOLIN A] | Non-toxic | 6.9 µM | > 10 µM | 4.7 µM | > 10 µM | > 10 µM | 7.4 µM |
| C=C1[C@@H]2C[C@H](O)[C@H]3[C@]4(C)CC[C@H](O)C(C)(C)[C@H]4CC[C@]3(C2)[C@@H]1O [TENUIFOLIN B] | Non-toxic | > 25 µM | > 10 µM | > 10 µM | > 10 µM | > 10 µM | > 10 µM |
| C=C1[C@@H]2C[C@H](OC(C)=O)[C@@H]3[C@](C2)(C(=O)C[C@@H]2C(C)(C)[C@@H](O)C[C@H](OC(C)=O)[C@]23C)[C@@H]1OC(C)=O [TENUIFOLIN C] | Non-toxic | > 25 µM | > 10 µM | > 10 µM | > 10 µM | > 10 µM | > 10 µM |
| C=C1[C@@H]2C[C@H](OC(C)=O)[C@H]3[C@]4(C)[C@@H](OC(C)=O)C[C@H](O)C(C)(C)[C@H]4C[C@H](O)[C@]3(C2)[C@@H]1O [TENUIFOLIN D] | Non-toxic | > 25 µM | > 10 µM | > 10 µM | > 10 µM | > 10 µM | > 10 µM |
| C=C1[C@@H]2C[C@H](O)[C@H]3[C@]4(C)CC[C@H](O)C(C)(C)[C@H]4C(=O)C[C@]3(C2)[C@@H]1O [TENUIFOLIN E] | Non-toxic | > 25 µM | > 10 µM | > 10 µM | > 10 µM | > 10 µM | > 10 µM |
| C=C1[C@@H]2C[C@H](O)[C@@H]3[C@@](CC(=O)[C@@H]4C(C)(C)[C@@H](O)C[C@H](OC(C)=O)[C@]43C)(C2)[C@@H]1O [TENUIFOLIN F] | Non-toxic | > 25 µM | > 10 µM | > 10 µM | > 10 µM | > 10 µM | > 10 µM |
| C=C1[C@@H]2C[C@H](OC(C)=O)[C@@H]3[C@@](CC(=O)[C@@H]4C(C)(C)[C@@H](O)C[C@H](O)[C@]43C)(C2)[C@@H]1O [TENUIFOLIN G] | Non-toxic | > 25 µM | > 10 µM | > 10 µM | > 10 µM | > 10 µM | > 10 µM |
| C=C1[C@@H]2CC(=O)[C@@H]3[C@@](CC(=O)[C@@H]4C(C)(C)[C@@H](O)C[C@H](OC(C)=O)[C@]43C)(C2)[C@@H]1O [TENUIFOLIN H] | Non-toxic | > 25 µM | > 10 µM | > 10 µM | > 10 µM | > 10 µM | > 10 µM |
| C=C1C(=O)[C@@]23CC(=O)[C@@H]4C(C)(C)[C@@H](O)C[C@H](O)[C@@]4(C)[C@@H]2[C@@H](OC(C)=O)C[C@@H]1C3 [TENUIFOLIN I] | Non-toxic | 5.8 µM | 4.3 µM | 0.8 µM | 4.5 µM | 3 µM | 1.9 µM |
| C=C1C(=O)[C@@]23CC(=O)[C@@H]4C(C)(C)[C@@H](OC(C)=O)CC[C@@]4(C)[C@@H]2[C@@H](O)[C@H](O)[C@@H]1C3 [TENUIFOLIN J] | Non-toxic | 8.8 µM | > 10 µM | 3.8 µM | > 10 µM | > 10 µM | 6.3 µM |
| COC[C@@H]1C(=O)[C@]23C[C@H]1C[C@H](OC(C)=O)[C@H]2[C@@]1(C)[C@H](C(=O)[C@@H]3O)C(C)(C)[C@@H](O)C[C@@H]1O [TENUIFOLIN L] | Non-toxic | > 25 µM | > 10 µM | > 10 µM | > 10 µM | > 10 µM | > 10 µM |
